≈ marks a conversion by molar mass, not a printed value.
Assays:
Type in all cases: functional
[1] = test system: Pseudomonas aeruginosa; assay: Antibacterial activity against Pseudomonas aeruginosa P334 assessed as mutant prevention concentration after overnight incubation
[2] = test system: Acinetobacter baumannii; assay: Antibacterial activity against Acinetobacter baumannii A850 assessed as mutant prevention concentration after overnight incubation
[3] = test system: Pseudomonas aeruginosa; assay: Antibacterial activity against Pseudomonas aeruginosa P332 assessed as mutant prevention concentration after overnight incubation
[4] = test system: Pseudomonas aeruginosa; assay: Antibacterial activity against Pseudomonas aeruginosa P328 assessed as mutant prevention concentration after overnight incubation
[5] = test system: Pseudomonas aeruginosa; assay: Antibacterial activity against Pseudomonas aeruginosa P323 assessed as mutant prevention concentration after overnight incubation
[6] = test system: Escherichia coli; assay: Antibacterial activity against beta-lactamase-negative Escherichia coli E348 assessed as mutant prevention concentration after overnight incubation
[7] = test system: Klebsiella pneumoniae; assay: Antibacterial activity against beta-lactamase-positive ESBL-negative Klebsiella pneumoniae E507 assessed as mutant prevention concentration after overnight incubation
How it was run: (§1)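 Overnight growth on blood trypticase soy agar (35°C, air) was resuspended in 0.9% saline and counted on drug-free Mueller-Hinton agar. […] Colonies were retested by agar dilution to confirm mutants. MPC was the lowest concentration preventing resistant-mutant growth.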

[8] = test system: Escherichia coli; assay: Antibacterial activity against beta-lactamase-positive ESBL-negative Escherichia coli E484 assessed as mutant prevention concentration after overnight incubation; how it was run: as §1
[9] = test system: Klebsiella pneumoniae; assay: Antibacterial activity against beta-lactamase-positive ESBL-negative Klebsiella pneumoniae E480 assessed as mutant prevention concentration after overnight incubation; how it was run: as §1
[10] = test system: Klebsiella pneumoniae; assay: Antibacterial activity against beta-lactamase-positive ESBL-positive Klebsiella pneumoniae E475 assessed as mutant prevention concentration after overnight incubation; how it was run: as §1
[11] = test system: Acinetobacter baumannii; assay: Antibacterial activity against Acinetobacter baumannii A848 assessed as mutant prevention concentration after overnight incubation
[12] = test system: Escherichia coli; assay: Antibacterial activity against beta-lactamase-positive ESBL-positive Escherichia coli E456 assessed as mutant prevention concentration after overnight incubation; how it was run: as §1
[13] = test system: Pseudomonas aeruginosa; assay: Antibacterial activity against Pseudomonas aeruginosa P337 assessed as mutant prevention concentration after overnight incubation
[14] = test system: Klebsiella pneumoniae; assay: Antibacterial activity against beta-lactamase-positive ESBL-positive Klebsiella pneumoniae E457 assessed as mutant prevention concentration after overnight incubation; how it was run: as §1
[15] = test system: Escherichia coli; assay: Antibacterial activity against beta-lactamase-positive ESBL-positive Escherichia coli E459 assessed as mutant prevention concentration after overnight incubation; how it was run: as §1
[16] = test system: Escherichia coli; assay: Antibacterial activity against beta-lactamase-positive ESBL-positive Escherichia coli E451 assessed as mutant prevention concentration after overnight incubation; how it was run: as §1
[17] = test system: Acinetobacter baumannii; assay: Antibacterial activity against Acinetobacter baumannii A928 assessed as mutant prevention concentration after overnight incubation
[18] = test system: Escherichia coli; assay: Antibacterial activity against beta-lactamase-positive ESBL-negative Escherichia coli E415 assessed as mutant prevention concentration after overnight incubation; how it was run: as §1
[19] = test system: Klebsiella pneumoniae; assay: Antibacterial activity against beta-lactamase-negative Klebsiella pneumoniae E418 assessed as mutant prevention concentration after overnight incubation; how it was run: as §1
[20] = test system: Escherichia coli; assay: Antibacterial activity against beta-lactamase-negative Escherichia coli E346 assessed as mutant prevention concentration after overnight incubation
[21] = test system: Acinetobacter baumannii; assay: Antibacterial activity against Acinetobacter baumannii A896 assessed as mutant prevention concentration after overnight incubation
[22] = test system: Pseudomonas aeruginosa; assay: Antibacterial activity against Pseudomonas aeruginosa P356 assessed as mutant prevention concentration after overnight incubation
[23] = test system: Pseudomonas aeruginosa; assay: Antibacterial activity against Pseudomonas aeruginosa P335 assessed as mutant prevention concentration after overnight incubation
[24] = test system: Pseudomonas aeruginosa; assay: Antibacterial activity against Pseudomonas aeruginosa P322 assessed as mutant prevention concentration after overnight incubation
[25] = test system: Acinetobacter baumannii; assay: Antibacterial activity against Acinetobacter baumannii A851 assessed as mutant prevention concentration after overnight incubation
[26] = test system: Pseudomonas aeruginosa; assay: Antibacterial activity against Pseudomonas aeruginosa P349 assessed as mutant prevention concentration after overnight incubation
[27] = test system: Pseudomonas aeruginosa; assay: Antibacterial activity against Pseudomonas aeruginosa P326 assessed as mutant prevention concentration after overnight incubation
[28] = test system: Acinetobacter baumannii; assay: Antibacterial activity against Acinetobacter baumannii A911 assessed as mutant prevention concentration after overnight incubation
[29] = test system: Klebsiella pneumoniae; assay: Antibacterial activity against beta-lactamase-positive ESBL-negative Klebsiella pneumoniae E509 assessed as mutant prevention concentration after overnight incubation; how it was run: as §1
[30] = test system: Klebsiella pneumoniae; assay: Antibacterial activity against beta-lactamase-positive ESBL-positive Klebsiella pneumoniae E453 assessed as mutant prevention concentration after overnight incubation; how it was run: as §1
[31] = test system: Escherichia coli; assay: Antibacterial activity against beta-lactamase-positive ESBL-positive Escherichia coli E458 assessed as mutant prevention concentration after overnight incubation; how it was run: as §1
[32] = test system: Acinetobacter baumannii; assay: Antibacterial activity against Acinetobacter baumannii A891 assessed as mutant prevention concentration after overnight incubation
[33] = test system: Escherichia coli; assay: Antibacterial activity against beta-lactamase-positive ESBL-negative Escherichia coli E430 assessed as mutant prevention concentration after overnight incubation; how it was run: as §1
[34] = test system: Escherichia coli; assay: Antibacterial activity against beta-lactamase-positive ESBL-positive Escherichia coli E460 assessed as mutant prevention concentration after overnight incubation; how it was run: as §1
[35] = test system: Pseudomonas aeruginosa; assay: Antibacterial activity against Pseudomonas aeruginosa P376 assessed as mutant prevention concentration after overnight incubation
[36] = test system: Klebsiella pneumoniae; assay: Antibacterial activity against beta-lactamase-negative Klebsiella pneumoniae E361 incubated up to 7 days by agar dilution method; conditions: E361, 168 h
[37] = test system: Escherichia coli; assay: Antibacterial activity against beta-lactamase-negative Escherichia coli E348 incubated up to 7 days by agar dilution method; conditions: E348, 168 h
[38] = test system: Klebsiella pneumoniae; assay: Antibacterial activity against beta-lactamase-positive ESBL-negative Klebsiella pneumoniae E511 incubated up to 7 days by agar dilution method; conditions: E511, 168 h
[39] = test system: Klebsiella pneumoniae; assay: Antibacterial activity against beta-lactamase-negative Klebsiella pneumoniae E362 incubated up to 7 days by agar dilution method; conditions: E362, 168 h
[40] = test system: Escherichia coli; assay: Antibacterial activity against beta-lactamase-negative Escherichia coli E424 […] by agar dilution method
[41] = test system: Klebsiella pneumoniae; assay: Antibacterial activity against beta-lactamase-positive ESBL-positive Klebsiella pneumoniae E475 incubated up to 7 days by agar dilution method; conditions: E475, 168 h
[42] = test system: Klebsiella pneumoniae; assay: Antibacterial activity against beta-lactamase-positive ESBL-positive Klebsiella pneumoniae E453 incubated up to 7 days by agar dilution method; conditions: E453, 168 h
How it was run: (§2)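 MIC by CLSI agar dilution, with quality-control strains in each run. Beta-lactamase status was set by 30 μg cefazolin Kirby-Bauer disk diffusion. ESBL status was set by cefotaxime and ceftazidime disks (30 μg) with and without clavulanic acid (10 μg).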

[43] = test system: Escherichia coli; assay: Antibacterial activity against beta-lactamase-positive ESBL-negative Escherichia coli E415 incubated up to 7 days by agar dilution method; conditions: E415, 168 h; how it was run: as §2
[44] = test system: Escherichia coli; assay: Antibacterial activity against beta-lactamase-negative Escherichia coli E350 […] by agar dilution method
[45] = test system: Klebsiella pneumoniae; assay: Antibacterial activity against beta-lactamase-positive ESBL-negative Klebsiella pneumoniae E472 incubated up to 7 days by agar dilution method; conditions: E472, 168 h
[46] = test system: Klebsiella pneumoniae; assay: Antibacterial activity against beta-lactamase-negative Klebsiella pneumoniae E357 incubated up to 7 days by agar dilution method; conditions: E357, 168 h
[47] = test system: Klebsiella pneumoniae; assay: Antibacterial activity against beta-lactamase-positive ESBL-negative Klebsiella pneumoniae E474 incubated up to 7 days by agar dilution method; conditions: E474, 168 h
[48] = test system: Klebsiella pneumoniae; assay: Antibacterial activity against beta-lactamase-negative Klebsiella pneumoniae E418 incubated up to 7 days by agar dilution method; conditions: E418, 168 h

`C[C@@H](O)[C@H]1C(=O)N2C(C(=O)O)=C(SCCNC=N)C[C@H]12` [IMIPENEM ANHYDROUS] was tested, and the MPC [1] was 16 µg/mL, the MPC [2] was 8 µg/mL and the MPC [3] was 16 µg/mL. The MPC [4] was 32 µg/mL, the MPC [5] was 64 µg/mL and the MPC [6] was 0.5 µg/mL. For the same compound, the MPC [7] was 64 µg/mL, the MPC [8] was greater than 16 µg/mL and the MPC [9] was greater than 16 µg/mL. The MPC [10] was 16 µg/mL, the MPC [11] was 8 µg/mL and the MPC [12] was 1 µg/mL. It also gave an MPC [13] of 16 µg/mL, an MPC [14] of 0.5 µg/mL and an MPC [15] of 0.5 µg/mL. For the same compound, the MPC [16] was 0.5 µg/mL, the MPC [17] was 1 µg/mL and the MPC [18] was 0.5 µg/mL. The MPC [19] was 4 µg/mL, the MPC [20] was 0.5 µg/mL and the MPC [21] was 1 µg/mL. It also gave an MPC [22] greater than 32 µg/mL, an MPC [23] of 32 µg/mL and an MPC [24] of 32 µg/mL. The MPC [25] was 8 µg/mL, the MPC [26] was 32 µg/mL and the MPC [27] was 32 µg/mL. For the same compound, the MPC [28] was 8 µg/mL, the MPC [29] was greater than 32 µg/mL and the MPC [30] was 0.5 µg/mL. It also gave an MPC [31] of 0.5 µg/mL, an MPC [32] of 1 µg/mL and an MPC [33] of 2 µg/mL. For the same compound, the MPC [34] was 0.5 µg/mL and the MPC [35] was 64 µg/mL.

`C[C@@H](O)[C@H]1C(=O)N2C(C(=O)O)=C(S[C@@H]3CN[C@H](C(=O)N(C)C)C3)[C@H](C)[C@H]12` [MEROPENEM] gave an MPC [1] greater than 4 µg/mL, an MPC [2] of 16 µg/mL and an MPC [3] of 32 µg/mL. For the same compound, the MPC [4] was 16 µg/mL, the MIC [36] was 0.06 µg/mL (≈ 0.156 µM) and the MIC [37] was 0.03 µg/mL (≈ 0.0782 µM). It also gave an MPC [5] of 4 µg/mL, an MPC [6] of 0.06 µg/mL and an MPC [7] greater than 64 µg/mL. The MPC [8] was 16 µg/mL, the MPC [9] was 16 µg/mL and the MPC [10] was 32 µg/mL. The MPC [11] was 32 µg/mL, the MIC [38] was 4 µg/mL (≈ 10.4 µM) and the MPC [12] was 0.125 µg/mL. It also gave an MIC [39] of 0.06 µg/mL (≈ 0.156 µM), an MPC [13] of 8 µg/mL and an MPC [14] of 0.125 µg/mL. The MIC [40] was 0.03 µg/mL (≈ 0.0782 µM), the MIC [41] was 4 µg/mL (≈ 10.4 µM) and the MPC [15] was 0.125 µg/mL. It also gave an MPC [16] of 0.06 µg/mL, an MPC [17] of 4 µg/mL and an MIC [42] of 0.06 µg/mL (≈ 0.156 µM). The MPC [18] was 0.125 µg/mL, the MPC [19] was 0.125 µg/mL and the MPC [20] was 0.06 µg/mL. For the same compound, the MIC [43] was 0.06 µg/mL (≈ 0.156 µM), the MPC [21] was 4 µg/mL and the MPC [22] was greater than 4 µg/mL. For the same compound, the MPC [23] was 32 µg/mL, the MPC [24] was 16 µg/mL and the MPC [25] was 32 µg/mL. For the same compound, the MIC [44] was 0.03 µg/mL (≈ 0.0782 µM), the MIC [45] was 4 µg/mL (≈ 10.4 µM) and the MPC [26] was 16 µg/mL. For the same compound, the MIC [46] was 0.03 µg/mL (≈ 0.0782 µM), the MPC [27] was 64 µg/mL and the MPC [28] was 8 µg/mL. It also gave an MPC [29] greater than 64 µg/mL, an MPC [30] of 0.5 µg/mL and an MPC [31] of 0.125 µg/mL. For the same compound, the MPC [32] was 2 µg/mL, the MPC [33] was 0.125 µg/mL and the MPC [34] was 0.06 µg/mL. The MPC [35] was 16 µg/mL, the MIC [47] was 4 µg/mL (≈ 10.4 µM) and the MIC [48] was 0.06 µg/mL (≈ 0.156 µM).

Source: ChEMBL document CHEMBL1255475, “Mutant prevention concentrations of four carbapenems against gram-negative rods” (2010)
